The text below walks through data of ChEMBL document CHEMBL1145361, “3-Amino-1-alkyl-cyclopentane carboxamides as small molecule antagonists of the human and murine CC chemokine receptor 2” (Bioorg Med Chem Lett, 2007).

The target of data set [1] is C-C chemokine receptor type 2 (Homo sapiens, UniProt P41597, I40L). Briefly: Displacement of [125I]MCP1 from human CCR2 I40L mutant expressed in CHO cells. It is filed as cell-based. The method, boiled down:
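Radioligand competition was run at room temperature for 45 min in 50 mM Hepes, 5 mM MgCl2, 1 mM CaCl2, pH 7.4, with 0.5% BSA and protease inhibitors. The reaction was stopped by filtration through GF/B filters presoaked in 0.10% polyethyleneimine to separate bound from free ligand.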
(Loss of bound radioactivity is the signal in a displacement assay; it reports binding, not function.)

The target in data set [2] is C-C chemokine receptor type 2 (Mus musculus, UniProt P51683). Briefly: Displacement of [125I]MCP1 from mouse CCR2 receptor expressed in CHO cells. It is filed as cell-based.
C-C chemokine receptor type 2 (Mus musculus, UniProt P51683), sequence (P51683 whole entry): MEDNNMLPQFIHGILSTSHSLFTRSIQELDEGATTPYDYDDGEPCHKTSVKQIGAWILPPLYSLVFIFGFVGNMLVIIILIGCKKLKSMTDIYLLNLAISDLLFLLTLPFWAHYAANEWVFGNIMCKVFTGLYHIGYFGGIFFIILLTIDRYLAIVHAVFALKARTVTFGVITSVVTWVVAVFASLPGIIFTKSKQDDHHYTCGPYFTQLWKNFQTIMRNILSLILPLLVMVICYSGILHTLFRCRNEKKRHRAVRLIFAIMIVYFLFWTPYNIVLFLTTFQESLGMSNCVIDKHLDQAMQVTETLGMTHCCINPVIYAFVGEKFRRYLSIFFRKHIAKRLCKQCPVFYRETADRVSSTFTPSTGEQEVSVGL
Data set [3] deals with C-C chemokine receptor type 2 (Mus musculus) (UniProt P51683). The data set is described as follows: Displacement of [125I]MCP1 from mouse CCR2 receptor expressed in CHO cells at 1 uM. It is filed as cell-based.
C-C chemokine receptor type 2 (Mus musculus), sequence (P51683 whole entry, looked up): as the sequence (P51683 whole entry) above
Data set [4] deals with C-C chemokine receptor type 2 (Homo sapiens, UniProt P41597). The data set is described as follows: Inhibition of Ca2+ flux in human monocytes. It is filed as functional, cell-based.
C-C chemokine receptor type 2 (Homo sapiens, UniProt P41597), sequence (P41597 whole entry): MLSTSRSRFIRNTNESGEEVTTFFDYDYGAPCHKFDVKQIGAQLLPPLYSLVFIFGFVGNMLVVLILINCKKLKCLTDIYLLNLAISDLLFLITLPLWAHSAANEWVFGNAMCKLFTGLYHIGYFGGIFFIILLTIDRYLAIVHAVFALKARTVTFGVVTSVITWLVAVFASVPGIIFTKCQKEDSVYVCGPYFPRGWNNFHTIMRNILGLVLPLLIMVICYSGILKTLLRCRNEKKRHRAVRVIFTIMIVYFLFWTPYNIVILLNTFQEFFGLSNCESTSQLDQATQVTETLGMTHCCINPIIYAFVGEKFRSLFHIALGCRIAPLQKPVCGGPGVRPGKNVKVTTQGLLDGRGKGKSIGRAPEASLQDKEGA
The nature of data set [5]: Cmax in Sprague-Dawley rat at 3 mg/kg, po. It is filed as ADME, organism-based. Particulars: in vivo. The arrangement: dose 3 mg/kg, route oral. The method in brief:
(§1)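 Male Sprague–Dawley rats were dosed intravenously at 1.0 mg/kg and orally at 3.0 mg/kg. Clearance, volume of distribution, t1/2, Cmax, Tmax, oral bioavailability (F%) and AUC were determined, with oral AUC normalized.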

The nature of data set [6]: Clearance in Sprague-Dawley rat at 1 mg/kg, iv. It is filed as ADME, organism-based. The arrangement: dose 1 mg/kg, route intravenous. The following applies: in vivo. The method in brief: as §1
Data set [7] in a line: Volume of distribution in Sprague-Dawley rat at 1 mg/kg, iv. It is filed as ADME, organism-based. Further details: dose 1 mg/kg, route intravenous. The following applies: in vivo, read-out: Vdss. The method, boiled down:
as §1

Data set [8] is described as follows: Half life in Sprague-Dawley rat at 1 mg/kg, iv. The arrangement: dose 1 mg/kg, route intravenous. It is filed as ADME, organism-based. Particulars: in vivo. The method, boiled down:
as §1

The nature of data set [9]: Tmax in Sprague-Dawley rat at 3 mg/kg, po. It is filed as ADME, organism-based. Further details: dose 3 mg/kg, route oral. The following applies: in vivo. The method in brief: as §1
Data set [10] is described as follows: Bioavailability in Sprague-Dawley rat at 3 mg/kg, po. It is filed as ADME, organism-based. Particulars: in vivo. The method, boiled down:
as §1

Data set [11] in a line: Half life in Sprague-Dawley rat at 3 mg/kg, po. Particulars: in vivo. It is filed as ADME, organism-based. Further details: dose 3 mg/kg, route oral. The method, boiled down: as §1

The term IC50 denotes the concentration that gives 50% inhibition. By Cmax is commonly meant the highest concentration seen after dosing. The clearance is a measure of how efficiently the substance is removed, as volume per time. The term half-life denotes how long it takes for the measured level to halve. The Tmax is the time at which the peak concentration occurs. For orientation: bioavailability means the share of a dose that reaches the circulation, judged against a reference dose that is usually intravenous. Low values mean poor availability, high ones good availability.

C-C chemokine receptor type 2 (Homo sapiens, UniProt P41597, I40L), sequence (P41597 whole entry I40L): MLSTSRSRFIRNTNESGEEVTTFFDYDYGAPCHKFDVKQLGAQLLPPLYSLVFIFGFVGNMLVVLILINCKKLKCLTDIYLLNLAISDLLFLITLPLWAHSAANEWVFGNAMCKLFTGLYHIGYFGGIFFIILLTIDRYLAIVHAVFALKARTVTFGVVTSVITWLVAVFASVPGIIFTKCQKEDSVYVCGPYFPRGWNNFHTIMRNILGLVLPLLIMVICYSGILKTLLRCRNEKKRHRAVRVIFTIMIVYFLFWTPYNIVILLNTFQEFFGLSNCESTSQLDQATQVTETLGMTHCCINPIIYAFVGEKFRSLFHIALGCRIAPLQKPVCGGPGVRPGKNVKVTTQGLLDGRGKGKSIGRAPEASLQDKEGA

In the case of `CCC1(C(=O)NCc2cc(C(F)(F)F)cc(C(F)(F)F)c2)CCC(N2CC[C@]3(C=Cc4ccccc43)[C@@H](C)C2)C1` (stereo partly specified), the IC50 was 10 nM in data set [1] and 17.5 nM in [2].
Taken in the same sequence, the figures for `C[C@H]1CN(C2CCC(CC3CCC3)(C(=O)NCc3cc(F)cc(C(F)(F)F)c3)C2)CC[C@]12C=Cc1ccccc12` (single isomer, unassigned; diastereomer 3) were 135 nM and 559 nM.
As to `C[C@H]1CN(C2CCC(CC3CCC3)(C(=O)NCc3cc(F)cc(C(F)(F)F)c3)C2)CC[C@]12C=Cc1ccccc12` (stereo partly specified), the values for the IC50 in [1] and in [2] were 6.3 nM and 28 nM, respectively.
Taken in the same sequence, the figures for `CSC[C@]1(C(=O)NCc2cc(C(F)(F)F)cc(C(F)(F)F)c2)CC[C@@H](N2CC[C@]3(C=Cc4ccccc43)[C@@H](C)C2)C1` were 13 nM and 65.5 nM.
Taken in the same sequence, the figures for `C[C@H]1CN(C2CCC(CC3CC3)(C(=O)NCc3cc(C(F)(F)F)cc(C(F)(F)F)c3)C2)CC[C@]12C=Cc1ccccc12` (stereo partly specified) were 20 nM and 63.5 nM.
Taken in the same sequence, the figures for `CC(C)[C@]1(C(=O)NCc2cc(C(F)(F)F)cc(C(F)(F)F)c2)CC[C@@H](N2CC[C@]3(C=Cc4ccccc43)[C@@H](C)C2)C1` were 7.6 nM and 15 nM.
As for `C[C@H]1CN(C2CCC(CC3CCC3)(C(=O)NCc3cc(F)cc(C(F)(F)F)c3)C2)CC[C@]12C=Cc1ccccc12` (single isomer, unassigned; diastereomer 4) [listing 1 of 2 here], the Activity in data set [3] amounted to 49%.
As for `CS[C@]1(C(=O)NCc2cc(C(F)(F)F)cc(C(F)(F)F)c2)CC[C@@H](N2CC[C@]3(C=Cc4ccccc43)[C@@H](C)C2)C1`, the IC50 is 28 nM in data set [1] and 351 nM in data set [2].
For `C[C@H]1CN([C@@H]2CC[C@H](C(=O)NCc3cc(C(F)(F)F)cc(C(F)(F)F)c3)C2)CC[C@]12C=Cc1ccccc12`, in data set [1], the IC50 was 20 nM. This compound also yielded an Activity in data set [3] of 27%.
Take `CSC[C@]1(C(=O)NCc2cc(F)cc(C(F)(F)F)c2)CC[C@@H](N2CC[C@]3(C=Cc4ccccc43)[C@@H](C)C2)C1`: the IC50 in [1] came to 3.5 nM; in data set [2] it was 17 nM.
As to `CC(C)C[C@]1(C(=O)NCc2cc(F)cc(C(F)(F)F)c2)CC[C@@H](N2CC[C@]3(C=Cc4ccccc43)[C@@H](C)C2)C1`, the IC50 in [4] amounted to 2.04 nM; in [1], 3.9 nM; in [2], 7.5 nM.
For `C[C@H]1CN([C@@H]2CC[C@](C)(C(=O)NCc3cc(F)cc(C(F)(F)F)c3)C2)CC[C@]12C=Cc1ccccc12`, the IC50 in data set [1] amounted to 4 nM; in data set [2], 57 nM.
Consider `CCCC1(C(=O)NCc2cc(F)cc(C(F)(F)F)c2)CCC(N2CC[C@]3(C=Cc4ccccc43)[C@@H](C)C2)C1` (stereo partly specified), for which the IC50 in [1] stood at 5 nM; in data set [2], 17 nM.
Turning to `C[C@H]1CN(C2CCC(CC3CC3)(C(=O)NCc3cc(F)cc(C(F)(F)F)c3)C2)CC[C@]12C=Cc1ccccc12` (stereo partly specified), the half-maximal inhibitory concentration (IC50) is 5.5 nM in data set [1] and 15 nM in data set [2].
Turning to `CC(C)C[C@]1(C(=O)NCc2cc(C(F)(F)F)cc(C(F)(F)F)c2)CC[C@@H](N2CC[C@]3(C=Cc4ccccc43)[C@@H](C)C2)C1`, the IC50 was 8 nM in data set [1] and 26 nM in data set [2].
With `COCC1(C(=O)NCc2cc(C(F)(F)F)cc(C(F)(F)F)c2)CCC(N2CC[C@]3(C=Cc4ccccc43)[C@@H](C)C2)C1` (stereo partly specified), the values for the IC50 in data set [1] and in data set [2] were 15.5 nM and 93 nM, respectively.
In the same order, the values of `CS[C@]1(C(=O)NCc2cc(F)cc(C(F)(F)F)c2)CC[C@@H](N2CC[C@]3(C=Cc4ccccc43)[C@@H](C)C2)C1` are 67 nM and 193 nM.
`CC(C)[C@]1(C(=O)NCc2cc(F)cc(C(F)(F)F)c2)CC[C@@H](N2CC[C@]3(C=Cc4ccccc43)[C@@H](C)C2)C1`: the concentration in [5] peaked (Cmax) at 414 nM. This compound also had a clearance in data set [6] of 19.4 mL/min/kg. For the same compound, in data set [7], the Vd is 2.99 L/kg. For the same compound, the half-life in data set [8] is 2.5 h; in data set [11] it was 2 h. In addition, the IC50 in data set [4] came out at 0.71 nM; in data set [1] it was 3.1 nM; in data set [2], 5 nM. Besides, the Tmax in data set [9] was determined as 0.83 h. This compound also showed a bioavailability in data set [10] of 32%.
Regarding `C[C@H]1CN([C@@H]2CC[C@](CC3CCC3)(C(=O)NCc3cc(C(F)(F)F)cc(C(F)(F)F)c3)C2)CC[C@]12C=Cc1ccccc12`, the IC50 in data set [1] was 19 nM; in [2], 64 nM.
As for `CCCCCCC1(C(=O)NCc2cc(C(F)(F)F)cc(C(F)(F)F)c2)CCC(N2CC[C@]3(C=Cc4ccccc43)[C@@H](C)C2)C1` (stereo partly specified), the IC50 in data set [1] turned out to be 231 nM; in data set [2], 279 nM.
In the same order, the values of `CCC1(C(=O)NCc2cc(F)cc(C(F)(F)F)c2)CCC(N2CC[C@]3(C=Cc4ccccc43)[C@@H](C)C2)C1` (stereo partly specified) are 3.3 nM and 3.5 nM.
In the same order, the values of `COCC1(C(=O)NCc2cc(F)cc(C(F)(F)F)c2)CCC(N2CC[C@]3(C=Cc4ccccc43)[C@@H](C)C2)C1` (stereo partly specified) are 8.5 nM and 74 nM.
In the case of `C[C@H]1CN(C2CCC(C(=O)NCc3cc(C(F)(F)F)cc(C(F)(F)F)c3)(C3CC3)C2)CC[C@]12C=Cc1ccccc12` (stereo partly specified), the half-inhibitory concentration (IC50) in [1] was determined as 6.5 nM; in data set [2], 45 nM.
Taken in the same sequence, the figures for `C[C@H]1CN(C2CCC(CC3CCC3)(C(=O)NCc3cc(F)cc(C(F)(F)F)c3)C2)CC[C@]12C=Cc1ccccc12` (single isomer, unassigned; diastereomer 2) were 32 nM and 147 nM.
In the same order, the values of `C[C@H]1CN([C@@H]2CC[C@](C)(C(=O)NCc3cc(C(F)(F)F)cc(C(F)(F)F)c3)C2)CC[C@]12C=Cc1ccccc12` are 9 nM and 126 nM.
Turning to `C[C@H]1CN(C2CCC(CC3CCC3)(C(=O)NCc3cc(F)cc(C(F)(F)F)c3)C2)CC[C@]12C=Cc1ccccc12` (single isomer, unassigned; diastereomer 4) [listing 2 of 2 here], in data set [1], the IC50 worked out at 229 nM.
On to `C[C@H]1CN([C@@H]2CC[C@@](C(=O)NCc3cc(F)cc(C(F)(F)F)c3)(C3CC3)C2)CC[C@]12C=Cc1ccccc12`, for which the results for the IC50 in data set [4], in [1] and in data set [2] were 0.63 nM, 1.9 nM and 8 nM, respectively.
Regarding `CCC[C@]1(C(=O)NCc2cc(C(F)(F)F)cc(C(F)(F)F)c2)CC[C@@H](N2CC[C@]3(C=Cc4ccccc43)[C@@H](C)C2)C1`, the half-inhibitory concentration (IC50) in [1] amounted to 16 nM; in data set [2], 44.3 nM.
In the same order, the values of `CCCCCCC1(C(=O)NCc2cc(F)cc(C(F)(F)F)c2)CCC(N2CC[C@]3(C=Cc4ccccc43)[C@@H](C)C2)C1` (stereo partly specified) are 27 nM and 128 nM.
